Measurements published in PubChem BioAssay AID743214 (The Scripps Research Institute Molecular Screening Center, 2013).
Out of some 2,100 compounds screened, about 10 (0.5%) were called active. These entries were drawn from the full list. A number with no mark means an inactive call.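 Rule for the calls: active = mean triplicate inhibition above the solvent-only control wells' mean plus 3 SD (cut at about 12% in these data); inactive = the rest.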

Molecular target: Disintegrin and metalloproteinase domain-containing protein 17 (Homo sapiens) (UniProt P78536)
Sequence (P78536 215-824 limits assumed): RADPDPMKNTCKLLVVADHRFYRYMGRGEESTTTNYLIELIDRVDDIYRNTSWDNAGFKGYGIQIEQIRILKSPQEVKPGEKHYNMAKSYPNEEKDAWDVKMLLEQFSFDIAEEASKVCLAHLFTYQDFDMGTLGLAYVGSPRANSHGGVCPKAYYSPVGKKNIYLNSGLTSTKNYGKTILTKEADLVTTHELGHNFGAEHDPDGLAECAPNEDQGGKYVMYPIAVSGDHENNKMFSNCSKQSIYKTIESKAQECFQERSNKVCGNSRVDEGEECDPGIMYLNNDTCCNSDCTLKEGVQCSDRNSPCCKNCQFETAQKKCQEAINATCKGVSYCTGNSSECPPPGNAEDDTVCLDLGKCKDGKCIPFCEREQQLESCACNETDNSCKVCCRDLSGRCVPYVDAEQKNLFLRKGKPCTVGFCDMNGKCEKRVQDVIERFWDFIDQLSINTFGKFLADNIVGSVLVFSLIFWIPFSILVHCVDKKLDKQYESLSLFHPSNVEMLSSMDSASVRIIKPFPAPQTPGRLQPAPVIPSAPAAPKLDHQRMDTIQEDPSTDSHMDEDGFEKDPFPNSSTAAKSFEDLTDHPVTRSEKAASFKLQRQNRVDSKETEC
Test: inhibition of ADAM17 peptide cleavage – biochemical, QFRET, high throughput, counter-screen for ADAM10 exosite inhibitor project (AID 743214);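 note: 0% = DMSO wells and 100% = marimastat wells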
Conditions: EDANS fluorescence, at 6.95 µM, active compounds read high
How it was run: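 Assay system – ADAM17 protease with quenched-FRET EDANS/DABCYL peptide substrate · Amount – ADAM17 2X stock, 20 nM · Schedule – 30 min compound–enzyme preincubation, then 3 h reaction, both 25 °C · Measured by – EDANS fluorescence 359/460 nm · Read-out – percent inhibition of ADAM17 cleavage · Replicates – each compound tested in triplicate wells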

SMILES	inhibition [%]
Cc1cccc(C2c3[nH]c4ccccc4c3CCN2C(=O)c2cc(-c3cccn3C)n[nH]2)n1 (stereo not drawn)	2.55
COc1ccc([C@H]2CC(=O)C=C(c3ccc(OC(F)(F)F)cc3)C2)cc1OC	0.8
O=C(CC1SC(=Nc2ccccc2)N(Cc2ccccn2)C1=O)Nc1cccc(Cl)c1 (stereo not drawn)	2.48
COc1cc(/C=N/O)cc(Br)c1OS(=O)(=O)c1ccc(C)cc1	0.97
CC(C)C(=O)Nc1cccc(NC(=S)NC(=O)C(c2ccccc2)c2ccccc2)c1	3.08
CC(C)(C)OC(=O)N1CCC(NC(=O)c2[nH]cnc2C(=O)N[C@@H](Cc2ccccc2)C(=O)OCc2ccccc2)CC1	3.26
CCOc1ccc(N2C(=O)CC(N(CCc3ccc(OC)c(OC)c3)C(=S)Nc3ccccc3)C2=O)cc1 (stereo not drawn)	0.25
CCCC(=O)n1nc(NCc2ccc(OC)cc2)nc1NCc1ccc(OC)cc1	2.02
O=C(/C=C/c1ccc(F)cc1)NC(=S)NNC(=O)c1cccnc1	0.5
COc1cccc(NC(=O)C2C(c3ccccc3)C2(Cl)Cl)c1 (stereo not drawn)	1
CC1(C)C=Cc2c(ccc3c2OC[C@@H](c2ccc(O)cc2O)C3)O1	2.8
Cc1ccc(C)c(NC(=S)NNC(=O)c2csc(C)c2)c1	2.16
COc1ccc(S(=O)(=O)N2CCN(C(C)C(=O)Nc3ccc(C(C)C)cc3)CC2)cc1 (stereo not drawn)	1.3
COc1ccc(C(=O)NNC(=S)NC(=O)c2ccccc2)cc1	0.42
O=C1[C@H]2[C@@H](c3ccc(F)cc3)N3C(=O)N(c4ccc(C(F)(F)F)cc4)C(=O)[C@@]3(Cc3ccccc3)[C@H]2C(=O)N1C1CCCCC1	2.35
COc1cccc(CC2(CO)CCCN(Cc3ccc(OC(F)F)cc3)C2)c1 (stereo not drawn)	0.36
CC(C)Oc1cc(F)ccc1-c1cc(C(=O)Nc2cccc(Cl)c2)[nH]n1	2.81
CCOc1cc(NC(=O)c2ccccc2C(=O)O)c(OCC)cc1NC(=O)c1ccccc1F	2.06
Cc1csc(NC(=S)Nc2cccc(Cl)c2)n1	2.94
O=C(NC(Cc1c[nH]c2ccccc12)C(=O)N/N=C/c1ccc(Br)cc1)c1cccs1 (stereo not drawn)	3.25
Cc1cc(C)cc(NS(=O)(=O)c2ccc(Oc3ncc(C(F)(F)F)cc3Cl)cc2)c1	5.19
Cc1ccc(N(NC(=O)C(C)(C)O)C(=O)c2ccccc2)cc1C	-0.31
O=C1[C@H]2[C@@H](c3ccc(C(F)(F)F)cc3)N[C@]3(CCCN(Cc4ccc(Br)cc4)C3=O)[C@H]2C(=O)N1Cc1ccccc1	2.47
Cc1[nH]c2ccccc2c1C(=O)COC(=O)c1c(-c2ccccc2)noc1C	2.46

SMILES	inhibition [%]
CC1(Cc2cccc(C#N)c2)C(=O)Nc2ccc(-c3cccc(C(F)(F)F)c3)cc21 (stereo not drawn)	2.64
Cc1ccc(OCc2nnc(SC/C=C/c3ccccc3)n2Cc2ccco2)cc1	2.07
Cc1ccccc1-n1c(SCC(=O)Nc2cccc3ccccc23)nc(O)cc1=O	0.79
O=C(CNC(=O)c1ccc(Cl)cc1Cl)NCC(=O)Nc1ccccc1N1CCOCC1	-0.05
Cc1cnc(C(=O)OCc2c(C)cc(C(C)(C)C)cc2C)cn1	0.19
Cc1cc(C)cc(NC(=O)CSCc2cnn(-c3ccccc3)c2-n2cccc2)c1	1.7
c1ccc2c(CCN3CCNC[C@H]3Cc3cccc4ccccc34)cccc2c1	2.24
Cc1cc(O)ccc1-c1cc(C(=O)NCc2cc(C(F)(F)F)cc(C(F)(F)F)c2)[nH]n1	1.86
Cc1cc(C)cc(NC(=S)NCCc2c[nH]c3ccccc23)c1	0.79
COc1ccc(C2CC(c3ccccc3)=NN2C(=O)COC(=O)COc2ccccc2)cc1 (stereo not drawn)	3.56
C=CC[C@H](CC(=O)N(CCO)Cc1ccccc1)C(=O)N[C@@H](COC(=O)[C@@H](CC=C)Cc1ccc(F)cc1)Cc1ccccc1	3.06
CCC(C)(C)c1ccc(Oc2ccc(NC(=O)COC(=O)C3=COCCO3)cc2)cc1	3.28
COc1ccc(Cl)cc1NC(=O)CN(C)C(=O)CCCc1c[nH]c2ccccc12	0.4
COc1ccccc1CC1(C)C(=O)Nc2ccc(OC(F)(F)F)cc21 (stereo not drawn)	0.53
CC(C)(C)OC(=O)CNC(=O)c1[nH]cnc1C(=O)N[C@@H](Cc1ccccc1)C(=O)OCc1ccccc1	2.08
C=CCC[C@@H](Cc1ccc(F)cc1)C(=O)OC[C@H](Cc1c[nH]c2ccccc12)NC(=O)[C@@H](CC=C)CC(=O)N(CCO)Cc1ccccc1	3.11
Cc1cc(Nc2ccccc2)n(C(=O)c2ccc(N)cc2)n1	0.56
O=C(NCc1ccccc1)c1onc(CSc2nc3ccccc3[nH]2)c1C(=O)NCc1ccccc1	1.52
COc1ccc(C(=O)NN2C(=O)C3C(c4ccccc4)C=CC(c4ccccc4)C3C2=O)cc1 (stereo not drawn)	2.28
N#Cc1nc(Cc2cccc3ccccc23)oc1NCc1ccc2c(c1)OCO2	2.25
CC(C)Oc1ccc(CC(=O)NNC(=S)Nc2ccc(Br)cc2)cc1	0.68
Cn1nc(C(F)(F)F)c(C(=O)Nc2cccc(C(F)(F)F)c2)c1SCc1ccc(Cl)cc1	2.65
O=C(Oc1cccc(N2C(=O)C3C4c5ccccc5C(c5ccccc54)C3C2=O)c1)c1ccco1 (stereo not drawn)	1.5
COc1cc(/C=N/n2c(C)n[nH]c2=S)ccc1OCc1ccccc1	-0.91
